Measurements published in ChEMBL document CHEMBL2046313, “Discovery and evaluation of a non-Zn chelating, selective matrix metalloproteinase 13 (MMP-13) inhibitor for potential intra-articular treatment of osteoarthritis” (J Med Chem, 2012).

How the values were obtained:
[1] = Drug uptake in Sprague-Dawley rat synovial lavage at 0.5 mg/joint measured on day 56; format: ADME; details: in vivo, other, BLD = below limit of detection
[2] = target: T1, A disintegrin and metalloproteinase with thrombospondin motifs 4 (Homo sapiens, UniProt O75173); test: Inhibition of human recombinant aggrecanase 1 using aggrecan-IGD as substrate measured after 15 mins by ELISA
T1 sequence (O75173 whole entry): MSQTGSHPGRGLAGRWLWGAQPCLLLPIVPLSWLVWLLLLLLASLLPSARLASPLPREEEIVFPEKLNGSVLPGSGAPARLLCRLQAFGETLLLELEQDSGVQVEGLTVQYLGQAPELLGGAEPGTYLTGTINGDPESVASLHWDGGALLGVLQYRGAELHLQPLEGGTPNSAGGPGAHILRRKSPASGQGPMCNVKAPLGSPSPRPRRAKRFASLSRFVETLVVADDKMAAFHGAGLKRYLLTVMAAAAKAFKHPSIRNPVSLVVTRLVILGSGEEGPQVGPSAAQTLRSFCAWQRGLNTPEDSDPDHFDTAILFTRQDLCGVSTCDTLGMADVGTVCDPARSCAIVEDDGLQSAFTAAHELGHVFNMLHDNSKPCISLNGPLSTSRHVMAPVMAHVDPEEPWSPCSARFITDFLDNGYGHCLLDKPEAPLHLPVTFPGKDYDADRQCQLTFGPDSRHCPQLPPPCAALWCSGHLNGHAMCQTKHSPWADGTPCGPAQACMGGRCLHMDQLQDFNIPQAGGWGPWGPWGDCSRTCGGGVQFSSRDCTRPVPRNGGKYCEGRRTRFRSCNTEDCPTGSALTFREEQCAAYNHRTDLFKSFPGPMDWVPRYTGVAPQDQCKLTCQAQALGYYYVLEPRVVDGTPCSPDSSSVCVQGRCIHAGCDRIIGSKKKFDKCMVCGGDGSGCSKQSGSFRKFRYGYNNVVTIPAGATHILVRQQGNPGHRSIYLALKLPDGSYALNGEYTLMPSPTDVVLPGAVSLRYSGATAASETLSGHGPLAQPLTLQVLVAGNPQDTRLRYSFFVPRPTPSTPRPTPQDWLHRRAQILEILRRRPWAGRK
How it was run: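 Aggrecanase-1 was run in 50 mM Tris-HCl pH 7.5, 150 mM NaCl, 5 mM CaCl₂, 0.05% Brij-35, with 100 nM recombinant human aggrecan interglobular domain as substrate, for 15 min at 37 °C. The reaction was stopped with EDTA, and ARGSVIL neoepitopes were quantified by ELISA.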

[3] = test system: Plasma; test: Drug uptake in Sprague-Dawley rat plasma at 100 mg/kg, ip measured after 8 weeks; format: ADME, organism-based; parameters: dose 100 mg/kg, route intraperitoneal; details: in vivo, 1344 h, BLD = below limit of detection
[4] = target: Collagenase 3 (Homo sapiens, UniProt P45452); test: Inhibition of human recombinant MMP13 using MCA-Pro-Cha-Gly-Nva-His-Ala-Dpa-NH2 as substrate preincubated for 10 mins measured by fluorescence analysis
How it was run: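 Catalytic domain of recombinant human MMP-13 was assayed with fluorogenic substrate in 50 mM Tris-HCl pH 7.5, 150 mM NaCl, 5 mM CaCl₂, 0.05% Brij-35. Enzyme was 1–10 nM and substrate 4–10 μM. It was preincubated 10 min with varying inhibitor concentrations, and IC50 came from at least duplicate runs.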

[5] = Drug uptake in Sprague-Dawley rat cartilage at 0.5 mg/joint measured after 21 days; format: ADME, tissue-based, Cartilage tissue; details: read-out: Drug uptake
[6] = Metabolic stability in rat microsomes assessed as unmetabolized compound after 60 mins; format: ADME, Microsome; details: read-out: Stability
[7] = test system: Plasma; test: Drug uptake in Sprague-Dawley rat plasma at 1 mg/kg, iv measured after 8 weeks; format: ADME, organism-based; parameters: dose 1 mg/kg, route intravenous; details: in vivo, 1344 h, BLD = below limit of detection
[8] = species on record: Rattus norvegicus; test: Chondroprotective activity in Sprague-Dawley rat cartilage assessed as inhibition of MMP13-mediated C1,C2 release at 0.5 mg/joint, ia measured on day 14 by ELISA; format: functional
How it was run: (§1)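 Male Sprague-Dawley rats (175−200 g, three per group) received one IA injection of 50 μL PBS holding 10 mg/mL suspension (sonicated, vortexed) into right knee. They were killed at 1, 7, 14 or 21 days, and tibial cartilage was collected. Cartilage was then challenged with 10 μg/mL APMA-activated human MMP-13 for 24 h at 37 °C in Tris pH 7.5. The reaction was stopped with 10 mM EDTA, and released C1,2C was measured by ELISA. Vehicle cartilage incubated with or without MMP-13 defined 100% and 0%.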

[9] = species on record: Rattus norvegicus; test: Toxicity in Sprague-Dawley rat assessed as ability to use limbs at 0.5 mg/joint measured on day 56; format: organism-based; details: in vivo, other
[10] = Metabolic stability in human microsomes assessed as unmetabolized compound after 60 mins; format: ADME, Microsome; details: read-out: Stability
[11] = test system: Rattus norvegicus; test: Toxicity in Sprague-Dawley rat assessed as joint irritation at 0.5 mg/kg, ia measured after 3 weeks; format: organism-based; parameters: dose 0.5 mg/kg; details: in vivo, other, 504 h
[12] = target: Disintegrin and metalloproteinase domain-containing protein 17 (Homo sapiens, UniProt P78536); test: Inhibition of human recombinant TACE using MCA-Pro-Leu-Ala-Gln-Ala-Val-Dpa-Arg-Ser-Ser-Ser-Arg-NH2 as substrate preincubated for 10 mins measured by fluorescence analysis
How it was run: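 Recombinant human TACE was assayed with its fluorogenic peptide substrate in 25 mM Tris-HCl pH 9, 1.25 μM Zn(OAc)₂, 0.005% Brij-35. Enzyme was 1–10 nM and substrate 4–10 μM. Enzyme was preincubated 10 min with varying inhibitor concentrations, and IC50 came from at least duplicate runs.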

[13] = species on record: Rattus norvegicus; test: Chondroprotective activity in Sprague-Dawley rat cartilage assessed as inhibition of MMP13-mediated C1,C2 release at 0.5 mg/joint, ia measured on day 21 by ELISA; format: functional; how it was run: as §1
[14] = species on record: Rattus norvegicus; test: Chondroprotective activity in Sprague-Dawley rat cartilage assessed as inhibition of MMP13-mediated C1,C2 release at 0.5 mg/joint, ia measured on day 7 by ELISA; format: functional; how it was run: as §1
[15] = test system: Plasma; test: Drug uptake in Sprague-Dawley rat plasma at 0.5 mg/joint measured after 8 weeks; format: ADME, cell-free; details: other, 1344 h, BLD = below limit of detection
[16] = target: Stromelysin-1 (Homo sapiens, UniProt P08254); test: Inhibition of human recombinant MMP3 using MCAArg-Pro-Lys-Pro-Val-Glu-Nva-Trp-Arg-Lys(DNP)-NH2 as substrate preincubated for 10 mins measured by fluorescence analysis
How it was run: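 Catalytic domain of recombinant human MMP-3 was assayed with NFF-3 fluorogenic substrate in 50 mM MES pH 6.0, 10 mM CaCl₂, 0.05% Brij-35. Enzyme was 1–10 nM and substrate 4–10 μM. Enzyme was preincubated 10 min with varying inhibitor concentrations, and IC50 came from at least duplicate runs.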

[17] = species on record: Rattus norvegicus; test: Chondroprotective activity in Sprague-Dawley rat cartilage assessed as inhibition of MMP13-mediated C1,C2 release at 0.5 mg/joint, ia measured after 24 hrs by ELISA; format: functional; how it was run: as §1

Chain of Stromelysin-1 (P08254 whole entry, the tested form may be a part): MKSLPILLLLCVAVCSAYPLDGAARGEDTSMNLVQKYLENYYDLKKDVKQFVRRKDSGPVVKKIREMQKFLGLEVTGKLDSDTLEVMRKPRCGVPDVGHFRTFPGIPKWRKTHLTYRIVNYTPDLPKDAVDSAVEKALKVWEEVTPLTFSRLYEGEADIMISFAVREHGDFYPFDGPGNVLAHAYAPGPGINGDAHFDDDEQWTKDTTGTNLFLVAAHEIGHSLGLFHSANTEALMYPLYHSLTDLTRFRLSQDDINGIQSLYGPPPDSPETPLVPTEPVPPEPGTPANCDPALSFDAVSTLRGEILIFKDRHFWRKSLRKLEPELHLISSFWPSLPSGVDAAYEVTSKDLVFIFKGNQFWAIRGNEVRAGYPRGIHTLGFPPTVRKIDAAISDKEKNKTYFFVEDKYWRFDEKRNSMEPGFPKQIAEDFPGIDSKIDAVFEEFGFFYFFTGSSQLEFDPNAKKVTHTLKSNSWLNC
Chain of Disintegrin and metalloproteinase domain-containing protein 17 (P78536 whole entry, the tested form may be a part): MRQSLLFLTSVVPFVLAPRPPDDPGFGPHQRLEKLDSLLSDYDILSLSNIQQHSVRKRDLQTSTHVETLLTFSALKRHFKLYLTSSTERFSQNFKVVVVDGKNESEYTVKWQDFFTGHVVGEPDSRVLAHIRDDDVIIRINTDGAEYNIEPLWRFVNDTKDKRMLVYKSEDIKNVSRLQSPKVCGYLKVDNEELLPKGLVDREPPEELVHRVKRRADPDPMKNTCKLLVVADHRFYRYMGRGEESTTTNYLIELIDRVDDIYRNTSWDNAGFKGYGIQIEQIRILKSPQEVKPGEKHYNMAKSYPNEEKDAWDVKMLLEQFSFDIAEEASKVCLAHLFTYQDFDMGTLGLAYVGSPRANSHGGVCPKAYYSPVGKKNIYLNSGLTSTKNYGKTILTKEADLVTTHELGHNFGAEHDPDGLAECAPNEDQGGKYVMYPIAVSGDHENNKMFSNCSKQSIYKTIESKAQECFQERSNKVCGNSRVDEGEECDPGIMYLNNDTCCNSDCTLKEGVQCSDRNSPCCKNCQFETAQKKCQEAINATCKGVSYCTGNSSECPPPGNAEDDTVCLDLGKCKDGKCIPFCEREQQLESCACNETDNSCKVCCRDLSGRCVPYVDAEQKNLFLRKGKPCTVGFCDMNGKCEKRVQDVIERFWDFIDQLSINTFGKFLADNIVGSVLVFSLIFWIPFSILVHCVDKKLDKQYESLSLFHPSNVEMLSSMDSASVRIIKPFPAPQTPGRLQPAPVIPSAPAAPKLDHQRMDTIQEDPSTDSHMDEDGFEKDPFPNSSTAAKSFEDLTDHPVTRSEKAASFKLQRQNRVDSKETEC

- Drug uptake [1]: BLD
- IC50 [2]: 2400 nM
- Cp [3]: BLD
- IC50 [4]: 0.03 nM
- concentration at 504 h [5]: 4.09 µM
- remaining at 1 h [6]: 95%
- Cp [7]: BLD
- remaining at 1 h [10]: 96%
- IC50 [12]: > 20000 nM
- Cp [15]: BLD
- IC50 [16]: 8200 nM
Compound: Cc1c(C(=O)O)ccc2c1CC[C@@H]2NC(=O)c1cc(C(=O)NCc2ccc3c(c2)NC(=O)CO3)nc2ccnn12
- inhibition (INH) [8]: 100%
- Activity [9]: Non-toxic
- Activity [11]: Non-toxic
- inhibition (INH) [13]: 100%
- inhibition (INH) [14]: 100%
- inhibition (INH) [17]: 100%
